Measurements reported in ChEMBL document CHEMBL1139176, “Tetrazole and ester substituted tetrahydoquinoxalines as potent cholesteryl ester transfer protein inhibitors” (Bioorg Med Chem Lett, 2007).

System: not listed separately
Assay: Half life in rat at 2 mg/kg, iv
Assay type: ADME, organism-based
Parameters: dose 2 mg/kg, route intravenous
Details: in vivo

SMILES | half-life [h]
CCOC(=O)N1c2ccc(C(F)(F)F)cc2N(C(c2cc(C(F)(F)F)cc(C(F)(F)F)c2)c2nnn(C)n2)C[C@H]1CC (stereo in doubt; (D2)-55d) | 2.4

System: not listed separately
Assay: Solubility at pH 7.4
Assay type: physicochemical
Details: buffer

SMILES | Solubility [µg/mL]
CCOC(=O)N1c2ccc(C(F)(F)F)cc2N(C(c2cc(C(F)(F)F)cc(C(F)(F)F)c2)c2nnn(C)n2)C[C@H]1CC (stereo in doubt; (D2)-55d) | < 0.01

System: not listed separately
Assay: Clearance in rat at 2 mg/kg, iv
Assay type: ADME, organism-based
Parameters: dose 2 mg/kg, route intravenous
Details: in vivo

SMILES | clearance [mL/min/kg]
CCOC(=O)N1c2ccc(C(F)(F)F)cc2N(C(c2cc(C(F)(F)F)cc(C(F)(F)F)c2)c2nnn(C)n2)C[C@H]1CC (stereo in doubt; (D2)-55d) | 13

Molecular target: T1, Cholesteryl ester transfer protein (Homo sapiens, UniProt P11597)
T1 sequence (P11597 whole entry): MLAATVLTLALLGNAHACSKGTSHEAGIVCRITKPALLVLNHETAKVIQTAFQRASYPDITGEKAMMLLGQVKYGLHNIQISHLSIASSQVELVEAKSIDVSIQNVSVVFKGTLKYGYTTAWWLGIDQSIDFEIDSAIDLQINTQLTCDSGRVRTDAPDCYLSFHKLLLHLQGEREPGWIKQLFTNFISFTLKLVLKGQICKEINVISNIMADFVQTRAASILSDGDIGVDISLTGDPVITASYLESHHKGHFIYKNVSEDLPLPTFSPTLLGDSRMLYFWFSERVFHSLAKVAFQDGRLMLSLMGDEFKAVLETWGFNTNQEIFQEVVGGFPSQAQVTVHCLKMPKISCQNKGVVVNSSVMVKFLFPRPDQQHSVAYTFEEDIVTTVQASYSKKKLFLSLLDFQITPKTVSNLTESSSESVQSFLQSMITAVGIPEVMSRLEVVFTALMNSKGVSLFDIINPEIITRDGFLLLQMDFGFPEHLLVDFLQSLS
Assay: Inhibition of CETP in human plasma
Assay type: cell-free
Details: not given
Procedure, shortened: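 Radiometric transfer of ³H-cholesteryl ester from HDL to LDL, with human plasma supplying both CETP and LDL. Inhibitor, plasma and ³H-CE-HDL (diluted to 50 cholesterol) were incubated in 4% (v/v) final DMSO for 6 h at 37 °C. The reaction was stopped with 10 U heparin in 0.3 M MnCl₂ (final) to precipitate LDL, then spun at 1000g and supernatant (2/3 of assay volume) removed. IC50 reported.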

SMILES | IC50 [µM]
CCC1CN(C(c2cc(C(F)(F)F)cc(C(F)(F)F)c2)c2nnn(C)n2)c2cc(C(F)(F)F)ccc2N1C(=O)N1CCCC1 (stereo unspecified) | 100
CCOC(=O)N1c2ccc(C(F)(F)F)cc2N(C(c2cc(C(F)(F)F)cc(C(F)(F)F)c2)c2nnn(CC(=O)O)n2)CC1CC (stereo unspecified) | 54.6
CCNC(=O)N1c2ccc(C(F)(F)F)cc2N(C(c2cc(C(F)(F)F)cc(C(F)(F)F)c2)c2nnn(C)n2)CC1CC (stereo unspecified) | 46.4
CCCCC(CC)COC(=O)N1c2ccc(C(F)(F)F)cc2N(C(c2cc(C(F)(F)F)cc(C(F)(F)F)c2)c2nnn(C)n2)CC1CC (stereo unspecified) | 62.6
CCC1CN(C(c2cc(C(F)(F)F)cc(C(F)(F)F)c2)c2nnn(C)n2)c2cc(C(F)(F)F)ccc2N1C(=O)N(C)C (stereo unspecified) | 100
CCOC(=O)N1c2ccc(C(F)(F)F)cc2N(C(c2cc(C(F)(F)F)cc(C(F)(F)F)c2)c2nnn(CC(=O)OC(C)(C)C)n2)CC1CC (stereo unspecified) | 14.6
CCOC(=O)N1c2ccc(C(F)(F)F)cc2N(C(c2cc(C(F)(F)F)cc(C(F)(F)F)c2)c2nnn(CC3CC3)n2)CC1CC (stereo unspecified) | 4.55
CCOC(=O)N1c2ccc(C(F)(F)F)cc2N(C(c2cc(C(F)(F)F)cc(C(F)(F)F)c2)c2nnn(CCN(C)C)n2)CC1CC (stereo unspecified) | 7.81
CCOC(=O)N1c2ccc(C(F)(F)F)cc2N(C(c2cc(C(F)(F)F)cc(C(F)(F)F)c2)c2nnn(CC(=O)OC)n2)CC1CC (stereo unspecified) | 32.5
CCC1CN(C(c2cc(C(F)(F)F)cc(C(F)(F)F)c2)c2nnn(C)n2)c2cc(C(F)(F)F)ccc2N1C(=O)N1CCOCC1 (stereo unspecified) | 36.9
CCOC(=O)N1c2ccc(C(F)(F)F)cc2N(C(c2cc(C(F)(F)F)cc(C(F)(F)F)c2)c2nnn(CCC(=O)OC)n2)CC1CC (stereo unspecified) | 4.42
CCOC(=O)N1c2ccccc2N(C(Cc2ccccc2)C(=O)OC)CC1CC (stereo in doubt; (D1)-9a) | > 100
CCOC(=O)N1c2ccccc2N(C(Cc2cc(C(F)(F)F)cc(C(F)(F)F)c2)C(=O)OC)CC1CC (stereo in doubt; (D1)-10a) | > 100
CCOC(=O)N1c2ccccc2N(C(C(=O)OC)c2cc(C(F)(F)F)cc(C(F)(F)F)c2)CC1CC (stereo in doubt; (D1)-16a) | 5
CCOC(=O)N1c2cc(Cl)c(Cl)cc2N(C(C(=O)OC)c2cc(C(F)(F)F)cc(C(F)(F)F)c2)CC1CC (stereo in doubt; (D1)-18a) | 92.5
CCC1CN(C(c2cc(C(F)(F)F)cc(C(F)(F)F)c2)c2nnn(C)n2)c2cc(C(F)(F)F)ccc2N1C(=O)NCCO (stereo in doubt; (D1)-33a) | 100
CCOC(=O)N1c2ccc(C(F)(F)F)cc2N(C(c2cc(C(F)(F)F)cc(C(F)(F)F)c2)c2nnn(CC(N)=O)n2)CC1CC (stereo in doubt; (D1)-50a) | 5.22
CCOC(=O)N1c2ccc(C(F)(F)F)cc2N(C(c2cc(C(F)(F)F)cc(C(F)(F)F)c2)c2nnn(C)n2)C[C@@H]1CC (stereo in doubt; (D1)-55b) | 47.5
CCOC(=O)N1c2ccccc2N(C(Cc2ccccc2)C(=O)OC)CC1CC (stereo in doubt; (D2)-9b) | > 100
CCOC(=O)N1c2ccccc2N(C(Cc2cc(C(F)(F)F)cc(C(F)(F)F)c2)C(=O)OC)CC1CC (stereo in doubt; (D2)-10b) | > 100
CCOC(=O)N1c2ccccc2N(C(C(=O)OC)c2cc(C(F)(F)F)cc(C(F)(F)F)c2)CC1CC (stereo in doubt; (D2)-16b) | 8.6
CCOC(=O)N1c2cc(Cl)c(Cl)cc2N(C(C(=O)OC)c2cc(C(F)(F)F)cc(C(F)(F)F)c2)CC1CC (stereo in doubt; (D2)-18b) | 93.4
CCC1CN(C(c2cc(C(F)(F)F)cc(C(F)(F)F)c2)c2nnn(C)n2)c2cc(C(F)(F)F)ccc2N1C(=O)NCCO (stereo in doubt; (D2)-33b) | 4.57
CCC1CN(C(c2cc(C(F)(F)F)cc(C(F)(F)F)c2)c2nnn(C)n2)c2cc(C(F)(F)F)ccc2N1CC1CCCCC1 (stereo in doubt; (D2)-39b) | 5.7
CCOC(=O)N1c2ccc(C(F)(F)F)cc2N(C(c2cc(C(F)(F)F)cc(C(F)(F)F)c2)c2nnn(CC(N)=O)n2)CC1CC (stereo in doubt; (D2)-50b) | 100

The remaining molecules from weak to strong by IC50, led by results:

IC50 [µM] | SMILES
4.4 | CCC1CN(C(c2cc(C(F)(F)F)cc(C(F)(F)F)c2)c2nnn(C)n2)c2cc(C(F)(F)F)ccc2N1C(=O)OCc1ccccc1 (stereo unspecified)
3.42 | CCOC(=O)N1c2ccc(C(F)(F)F)cc2N(C(c2cc(C(F)(F)F)cc(C(F)(F)F)c2)c2nnn(CCC#N)n2)CC1CC (stereo unspecified)
2.91 | CCC1CN(C(c2cc(C(F)(F)F)cc(C(F)(F)F)c2)c2nnn(C)n2)c2cc(C(F)(F)F)ccc2N1C[C@H]1CC[C@H](CC(=O)O)CC1 (stereo partly specified)
2.26 | CCOC(=O)N1c2ccc(C(F)(F)F)cc2N(C(c2cc(C(F)(F)F)cc(C(F)(F)F)c2)c2nnn(CCO)n2)CC1CC (stereo in doubt; (D1)-46a)
2.22 | CCOC(=O)N1c2ccc(C(F)(F)F)cc2N(C(c2cc(C(F)(F)F)cc(C(F)(F)F)c2)c2nnn(CCO)n2)CC1CC (stereo in doubt; (D2)-46b)
1.9 | CCOC(=O)N1c2ccc(Br)cc2N(C(C(=O)OC)c2cc(C(F)(F)F)cc(C(F)(F)F)c2)CC1CC (stereo unspecified)
1.5 | CCOC(=O)N1c2ccc(C(F)(F)F)cc2N(C(c2cc(C(F)(F)F)cc(C(F)(F)F)c2)c2nnn(C)n2)C[C@@H]1CC (stereo in doubt; (D2)-55c)
1.3 | CCC1CN(C(c2cc(C(F)(F)F)cc(C(F)(F)F)c2)c2nnn(C)n2)c2cc(C(F)(F)F)ccc2N1CC1CCCCC1 (stereo in doubt; (D1)-39a)
1.11 | CCCCOC(=O)N1c2ccc(C(F)(F)F)cc2N(C(c2cc(C(F)(F)F)cc(C(F)(F)F)c2)c2nnn(C)n2)CC1CC (stereo unspecified)
0.87 | CCOC(=O)N1c2ccc(C(F)(F)F)cc2N(C(c2cc(C(F)(F)F)cc(C(F)(F)F)c2)c2nnn(C)n2)CC1CC (stereo in doubt; (D1)-28a)
0.854 | CCC1CN(C(c2cc(C(F)(F)F)cc(C(F)(F)F)c2)c2nnn(C)n2)c2cc(C(F)(F)F)ccc2N1CC1CCCC1 (stereo unspecified)
0.56 | CCOC(=O)N1c2ccc(C(F)(F)F)cc2N(C(C(=O)OC)c2cc(C(F)(F)F)cc(C(F)(F)F)c2)CC1CC (stereo in doubt; (D2)-22b)
0.5 | CCOC(=O)N1c2ccc(C(F)(F)F)cc2N(C(C(=O)OC)c2cc(C(F)(F)F)cc(C(F)(F)F)c2)CC1CC (stereo in doubt; (D1)-22a)
0.44 | CCOC(=O)N1c2ccc(C(F)(F)F)cc2N(C(c2cc(C(F)(F)F)cc(C(F)(F)F)c2)c2nnn(C)n2)C[C@H]1CC (stereo in doubt; (D1)-55a)
0.232 | CCC1CN(C(c2cc(C(F)(F)F)cc(C(F)(F)F)c2)c2nnn(C)n2)c2cc(C(F)(F)F)ccc2N1C(=O)OCC(C)C (stereo unspecified)
0.23 | CCOC(=O)N1c2ccc(C(F)(F)F)cc2N(C(c2cc(C(F)(F)F)cc(C(F)(F)F)c2)c2nnn(C)n2)CC1CC (stereo in doubt; (D2)-28b)
0.143 | CCOC(=O)N1c2ccc(C(F)(F)F)cc2N(C(c2cc(C(F)(F)F)cc(C(F)(F)F)c2)c2nnn(C)n2)C[C@H]1CC (stereo in doubt; (D2)-55d)

System: not listed separately
Assay: Volume of distribution in rat at 2 mg/kg, iv
Assay type: ADME, organism-based
Parameters: dose 2 mg/kg, route intravenous
Details: in vivo

SMILES | Vd [L/kg]
CCOC(=O)N1c2ccc(C(F)(F)F)cc2N(C(c2cc(C(F)(F)F)cc(C(F)(F)F)c2)c2nnn(C)n2)C[C@H]1CC (stereo in doubt; (D2)-55d) | 2.6
